Our source for the EC50, Max stimulation and Ki values is ChEMBL document CHEMBL1134366, “Enantiospecific synthesis and pharmacological evaluation of a series of super-potent, conformationally restricted 5-HT(2A/2C) receptor agonists” (J Med Chem, 2001).

A value given as a limit tells only on which side of the number the result lay.

Assay [1] deals with T1, 5-hydroxytryptamine receptor 2A (Rattus norvegicus, UniProt P14842). The assay is described as follows: Ability to stimulate phosphoinositide hydrolysis in NIH3T3 cells expressing the 5-hydroxytryptamine 2A receptor. It is filed as cell-based.
T1 sequence (P14842 whole entry): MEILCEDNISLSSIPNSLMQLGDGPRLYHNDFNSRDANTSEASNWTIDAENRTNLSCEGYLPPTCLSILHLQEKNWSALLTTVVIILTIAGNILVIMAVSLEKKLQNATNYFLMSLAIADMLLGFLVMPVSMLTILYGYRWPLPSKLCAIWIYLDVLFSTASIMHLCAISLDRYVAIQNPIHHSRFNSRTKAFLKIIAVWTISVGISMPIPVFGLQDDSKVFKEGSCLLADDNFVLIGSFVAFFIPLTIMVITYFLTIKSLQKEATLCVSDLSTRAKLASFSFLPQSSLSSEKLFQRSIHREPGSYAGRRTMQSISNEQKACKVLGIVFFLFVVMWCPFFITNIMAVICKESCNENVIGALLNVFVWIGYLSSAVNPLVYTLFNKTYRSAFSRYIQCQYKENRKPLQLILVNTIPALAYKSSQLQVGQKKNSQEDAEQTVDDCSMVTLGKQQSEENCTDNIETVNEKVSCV
Assay [2] has as its target 5-hydroxytryptamine receptor 2A (Rattus norvegicus) (UniProt P14842). The assay is described as follows: Percent maximal 5-HT stimulation at cloned rat 5-hydroxytryptamine 2A receptor (phosphoinositide hydrolysis study) at a conc of 100 uM.
Assay [3] deals with T2, 5-hydroxytryptamine receptor 2C (Rattus norvegicus, UniProt P08909).
T2 sequence (P08909 whole entry): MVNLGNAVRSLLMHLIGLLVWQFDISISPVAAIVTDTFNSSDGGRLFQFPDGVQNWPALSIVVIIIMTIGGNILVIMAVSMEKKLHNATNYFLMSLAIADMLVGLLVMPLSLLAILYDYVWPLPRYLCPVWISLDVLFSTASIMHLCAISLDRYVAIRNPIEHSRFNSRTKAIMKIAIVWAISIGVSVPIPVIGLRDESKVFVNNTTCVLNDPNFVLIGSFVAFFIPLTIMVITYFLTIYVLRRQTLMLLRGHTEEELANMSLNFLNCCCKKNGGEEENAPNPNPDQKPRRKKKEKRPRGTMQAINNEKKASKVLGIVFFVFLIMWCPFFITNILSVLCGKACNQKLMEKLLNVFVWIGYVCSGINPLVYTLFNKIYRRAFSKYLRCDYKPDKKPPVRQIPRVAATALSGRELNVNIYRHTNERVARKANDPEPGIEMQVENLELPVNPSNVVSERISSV
Briefly: Binding affinity at cloned rat 5-hydroxytryptamine 2C receptor using [3H]DOI as radioligand. In outline:
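Competition binding using harvested, frozen NIH-3T3 cells stably expressing rat 5-HT2C. Buffer 50 mM Tris, 0.5 mM EDTA, 10 mM MgCl2, pH 7.4. Incubated 60 min at 25 °C, then rapid filtration onto polyethylenimine-treated GF/B filters and scintillation counting. Nonspecific binding defined with 10 µM mianserin in the saturation assays.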

For assay [4], the target named is T1, 5-hydroxytryptamine receptor 2A. Briefly: Binding affinity at cloned rat 5-hydroxytryptamine 2A receptor using [3H]DOB as radioligand. In outline:
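Competition binding using harvested, frozen NIH-3T3 cells stably expressing rat 5-HT2A, serum-starved 5 h before harvest. Incubated 60 min at 25 °C, then rapid filtration onto GF/B filters pre-soaked in 0.3% polyethylenimine, and scintillation counting. Nonspecific binding defined with 10 µM cinanserin in the saturation assays.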

Sequence of 5-hydroxytryptamine receptor 2A (Rattus norvegicus) (P14842 whole entry): as the sequence (P14842 whole entry) above

As usually defined, the EC50 is the midpoint of the concentration-response curve. High values mean a need for much substance, low ones an effect from little substance. For orientation: Ki means a dissociation constant, usually derived from enzyme kinetics or from competition with a known ligand. Low readings indicate higher affinity, high ones lower affinity. As to `C[C@@H](N)Cc1c2c(c(C(F)(F)F)c3c1OCC3)OCC2`, the half-maximal effective concentration (EC50) in assay [1] is 28 nM. Also, in assay [2], the Max stimulation is 69%. In addition, the inhibitory constant (Ki) in assay [3] came to 1.9 nM; in assay [4], 0.7 nM.

Take `C[C@@H](N)Cc1c2ccoc2c(Br)c2ccoc12`: the EC50 in assay [1] was 2.7 nM. For the same molecule, the Max stimulation in assay [2] came to 93%. The Ki in assay [3] stood at 0.11 nM; in assay [4], 0.31 nM.

As to `C[C@H](N)Cc1c2c(cc3c1OCC3)OCC2`, in assay [1], a half-maximal response (EC50) required 2360 nM. In addition, the Max stimulation in assay [2] stood at 62%. Besides, the inhibition constant Ki came out at 119 nM in assay [3] and 227 nM in assay [4].

`C[C@H](N)Cc1c2c(c(Br)c3c1OCC3)OCC2` yielded an EC50 in assay [1] of 35 nM. The same molecule showed a Max stimulation in assay [2] of 76%. Also, the Ki was found to be 1.1 nM in assay [3] and 2.6 nM in assay [4].

Consider `C[C@@H](N)Cc1c2c(cc3c1OCC3)OCC2`, for which, in assay [1], the EC50 turned out to be 5650 nM. The molecule also had a Max stimulation in assay [2] of 99%. The Ki in assay [3] came out at 8.2 nM; in assay [4], 54.4 nM.

With `C[C@H](N)Cc1c2ccoc2c(C(F)(F)F)c2ccoc12`, the half-maximal effective concentration (EC50) in assay [1] was 12 nM. In assay [2], the Max stimulation came to 52%. The inhibition constant Ki in assay [3] came to 0.69 nM; in assay [4], 0.32 nM.

In the case of `C[C@H](N)Cc1c2ccoc2cc2ccoc12`, the EC50 in assay [1] amounted to 650 nM. Also, in assay [2], the Max stimulation amounted to 68%. The Ki in assay [3] stood at 6 nM; in assay [4], 37.9 nM.

In assay [1], `COc1ccc(OC)c(C[C@@H](C)N)c1` gave an EC50 above 10000 nM. The molecule also came in with a Max stimulation in assay [2] of 16%. For the same molecule, the values for the inhibitory constant (Ki) in assay [3] and in assay [4] were 520 nM and 2340 nM, respectively.

For the molecule `COc1cc(C(F)(F)F)c(OC)cc1CC(C)N` (configuration not stated), the EC50 in assay [1] was 68.4 nM. This molecule displayed a Max stimulation in assay [2] of 86%. The inhibitory constant (Ki) in assay [3] was 3.78 nM; in assay [4], 2.2 nM.

`C[C@@H](N)Cc1c2ccoc2cc2ccoc12` registered a half-maximal effective concentration (EC50) in assay [1] of 590 nM. This molecule displayed a Max stimulation in assay [2] of 76%. For the same molecule, the inhibition constant Ki in assay [3] turned out to be 0.79 nM; in assay [4], 1.5 nM.

`C[C@H](N)Cc1c2ccoc2c(Br)c2ccoc12` came in with a concentration for a half-maximal effect (EC50) in assay [1] of 19 nM. In addition, the Max stimulation in assay [2] turned out to be 79%. In addition, the inhibition constant (Ki) was found to be 0.25 nM in assay [3] and 0.68 nM in assay [4].

Consider `COc1cc(CC(C)N)c(OC)cc1Br` (configuration not stated), for which, in assay [2], the Max stimulation came out at 79%.

In turn, `C[C@@H](N)Cc1c2c(c(Br)c3c1OCC3)OCC2` showed a concentration for a half-maximal effect (EC50) in assay [1] of 8.38 nM. In assay [2], this molecule registered a Max stimulation of 80%. Besides, the Ki in assay [3] worked out at 0.26 nM; in assay [4], 1.2 nM.

`C[C@@H](N)Cc1c2ccoc2c(C(F)(F)F)c2ccoc12` came in with an EC50 in assay [1] of 3.8 nM. The molecule also yielded a Max stimulation in assay [2] of 60%. Also, the Ki in assay [3] came out at 0.4 nM; in assay [4] it was 0.29 nM.

In assay [1], `C[C@H](N)Cc1c2c(c(C(F)(F)F)c3c1OCC3)OCC2` had an EC50 of 30 nM. In assay [2], this molecule displayed a Max stimulation of 60%. Further, the Ki in assay [3] was 1.6 nM; in assay [4], 2 nM.
